Results from different studies.
Lines come from different studies, so protocols differ.
Target: Tyrosine-protein kinase Yes (YES1, Homo sapiens, UniProt P07947)

SMILES	assay	setting	remaining binding [%]
CN(c1ccnc(CNc2nc(Nc3ccc4c(c3)CC(=O)N4)ncc2C(F)(F)F)n1)S(C)(=O)=O	cell-free assay, competition with immobilised ligand	1 µM	77
CN1CCN(c2ccc(Nc3nccc(-c4ccccc4)n3)cc2C(F)(F)F)CC1	binding	10 µM	56
FC(F)(F)Oc1cccc(-c2cnc3ccc(-c4ccncc4)nn23)c1	binding, competition with immobilised ligand	5 µM	81
Cc1c(NC(=O)c2cc(C(N)=O)nc3cc(F)ccc23)c(C(F)(F)F)nn1Cc1ccc(C#N)cc1	cell-free assay, competition with immobilised ligand	1 µM	66
C[C@@H]1CCN(c2nccc(-c3cnn4ncccc34)n2)C1	binding	1 µM	100
COc1ncc2cc3ccccc3nc2c1C#N	cell-free assay, competition with immobilised ligand	5 µM	100
CCN1CCN(Cc2ccc(C(=O)Nc3ccc(C)c(Oc4ccc5c(c4)CC(=O)N5)c3)cc2C(F)(F)F)CC1	binding, competition with immobilised ligand	1 µM	98
CN(C)c1ncc(F)c(-c2cnn3ncccc23)n1	binding	1 µM	78
O=C(NCCCN1CCOCC1)c1ccc(Nc2nccc(-c3cc4ccccc4s3)n2)cc1	binding, competition with immobilised ligand	1 µM	91
CC1CCCN1c1nccc(-c2cnn3ncccc23)n1 (stereo not shown)	binding	1 µM	89
O=C(Nc1c[nH]nc1C(=O)NC1CCNCC1)c1cc(F)cc(F)c1	binding, competition with immobilised ligand	1 µM	100
CN(CCCC(F)(F)F)c1nccc(-c2cnn3ncccc23)n1	binding	1 µM	94
O=C(N[C@H]1CCCCC/C=C\C2C[C@@]2(C(=O)O)NC(=O)[C@@H]2C[C@@H](Oc3ccncc3)CN2C1=O)OC1CCCC1 (stereo partly shown)	binding, competition with immobilised ligand	1 µM	100
Cc1cnn2ncc(-c3ccnc(N(C)C)n3)c2c1	binding	1 µM	100
CSc1cccnc1N1CCN(Cc2nc3ccccc3[nH]2)CC1	cell-free assay, competition with immobilised ligand	1 µM	100
O=C(c1ccc(Nc2nccc(-c3cc4ccccc4s3)n2)cc1)N1CCC(N2CCCC2)CC1	binding, competition with immobilised ligand	1 µM	93
CCC(=N\O)/C(C)=C/c1ccc(F)cc1	cell-free assay, competition with immobilised ligand	1 µM	87
Cc1ccc(-n2nc(C(C)(C)C)cc2NC(=O)Nc2ccc(-n3c(N)c(C(N)=O)c4nc5ccc(NCCCN)cc5nc43)cc2)cc1	cell-free assay, competition with immobilised ligand	1 µM	1.9
COc1cnc(Nc2cccc(S(N)(=O)=O)c2)nc1N1CCN(c2ccccc2)C(=O)C1	binding, competition with immobilised ligand	1 µM	100
F[C@@H]1CCN(c2nccc(-c3cnn4ncccc34)n2)C1	binding	1 µM	90
c1cncc(-c2cccc(Nc3nccc(NC4CCCCC4)n3)c2)c1	binding, competition with immobilised ligand	10 µM	28
COc1ccc2cc(OCC3(C(=O)O)CN(C(=O)c4ccc(F)cc4)C3)ccc2c1	cell-free assay, competition with immobilised ligand	1 µM	100
N[C@H]1CCN(c2nccc(-c3cnn4ncccc34)n2)C1	binding	1 µM	91
O=C(NCc1ncc(C(F)(F)F)cc1Cl)c1ccc2c(c1)C1(CCS(=O)(=O)CC1)[C@H](C1CC1)N2S(=O)(=O)c1ccc(F)cc1	cell-free assay, competition with immobilised ligand	1 µM	90
O=C(NCCCN1CCOCC1)c1ccc(Nc2ncc(Cl)c(-c3ccc(Cl)s3)n2)cc1	binding, competition with immobilised ligand	1 µM	76
